Article PMC8148065 (Acta Pharmaceutica Sinica. B, 2020)
Entries after “also recorded” stand apart in the source; their conditions may differ.

Key:
[1] = biological target: T1, recombinant HMGCR protein (Homo sapiens, UniProt P04035); assay: HMG-CoA reductase activity assay; type: biochemical
T1 sequence (P04035 426-888 limits assumed): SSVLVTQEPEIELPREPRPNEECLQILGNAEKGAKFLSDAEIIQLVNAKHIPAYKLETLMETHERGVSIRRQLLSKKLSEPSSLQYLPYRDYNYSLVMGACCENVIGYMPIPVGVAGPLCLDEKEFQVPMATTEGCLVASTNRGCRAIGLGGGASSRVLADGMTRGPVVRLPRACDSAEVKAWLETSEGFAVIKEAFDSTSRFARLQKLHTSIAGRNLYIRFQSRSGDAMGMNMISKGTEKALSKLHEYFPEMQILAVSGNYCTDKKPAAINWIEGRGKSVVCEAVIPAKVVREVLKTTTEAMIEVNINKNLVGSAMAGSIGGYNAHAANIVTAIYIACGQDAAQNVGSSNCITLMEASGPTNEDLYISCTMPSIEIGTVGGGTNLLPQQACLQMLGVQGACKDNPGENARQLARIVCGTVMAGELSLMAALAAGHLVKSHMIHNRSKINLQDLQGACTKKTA

[2] = Chemical stability in saline; type: physicochemical; details: pH 7.4, 37 °C, 24 h
HMGCR [3] = biological target: T2, HMGCR (Mus musculus, UniProt Q01237); assay: Hepatic HMGCR level by Western blot in MFD-fed mice; type: in vivo, C57BL/6 mice; details: 20 mg/kg p.o. once daily 5 weeks, 16 h after final gavage
T2 sequence (Q01237 1-887): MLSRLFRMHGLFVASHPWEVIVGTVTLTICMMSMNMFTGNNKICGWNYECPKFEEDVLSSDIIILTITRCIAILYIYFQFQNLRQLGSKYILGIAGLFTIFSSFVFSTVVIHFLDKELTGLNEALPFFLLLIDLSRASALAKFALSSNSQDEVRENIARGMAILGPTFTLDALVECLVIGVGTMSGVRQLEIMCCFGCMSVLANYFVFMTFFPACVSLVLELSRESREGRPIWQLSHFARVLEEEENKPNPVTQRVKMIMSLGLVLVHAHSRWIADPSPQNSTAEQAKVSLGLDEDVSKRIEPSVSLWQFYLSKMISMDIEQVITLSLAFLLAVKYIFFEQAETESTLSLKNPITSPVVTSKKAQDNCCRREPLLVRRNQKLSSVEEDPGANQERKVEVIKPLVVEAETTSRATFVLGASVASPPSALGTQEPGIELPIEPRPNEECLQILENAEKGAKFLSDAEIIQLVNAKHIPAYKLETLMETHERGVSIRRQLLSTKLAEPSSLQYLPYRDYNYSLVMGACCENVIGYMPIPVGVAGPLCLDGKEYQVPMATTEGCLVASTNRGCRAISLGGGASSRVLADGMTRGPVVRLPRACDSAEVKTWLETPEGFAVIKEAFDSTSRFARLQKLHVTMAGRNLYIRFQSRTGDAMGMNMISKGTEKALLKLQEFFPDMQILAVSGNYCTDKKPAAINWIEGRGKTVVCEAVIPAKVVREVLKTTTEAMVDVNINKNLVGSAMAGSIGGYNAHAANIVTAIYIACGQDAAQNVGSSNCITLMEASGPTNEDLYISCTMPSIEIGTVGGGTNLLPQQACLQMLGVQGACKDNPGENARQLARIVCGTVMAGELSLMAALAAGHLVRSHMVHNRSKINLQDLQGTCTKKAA

[4] = In vitro metabolic stability in mouse liver microsomes; type: in vitro ADME; details: for half-life at 1 μmol/L: pH 7.4
How it was run: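 Mouse liver microsomes (0.5 mg/mL) were incubated with the test compound (1 μmol/L) and an NADPH regeneration system in phosphate buffer (1.0 mmol/L EDTA), pH 7.4. The reaction was started with NADPH and quenched at 5, 15, 30 and 45 min with acetonitrile plus internal standard. Samples were centrifuged, diluted in water and quantified by LC–MS/MS. t1/2 and CLint are means of duplicates.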

HMGCR [5] = biological target: T3, HMGCR (Homo sapiens, UniProt P04035); assay: Western blot of HMGCR level in HepG2 cells; type: cell-based
T3 sequence (P04035 1-888): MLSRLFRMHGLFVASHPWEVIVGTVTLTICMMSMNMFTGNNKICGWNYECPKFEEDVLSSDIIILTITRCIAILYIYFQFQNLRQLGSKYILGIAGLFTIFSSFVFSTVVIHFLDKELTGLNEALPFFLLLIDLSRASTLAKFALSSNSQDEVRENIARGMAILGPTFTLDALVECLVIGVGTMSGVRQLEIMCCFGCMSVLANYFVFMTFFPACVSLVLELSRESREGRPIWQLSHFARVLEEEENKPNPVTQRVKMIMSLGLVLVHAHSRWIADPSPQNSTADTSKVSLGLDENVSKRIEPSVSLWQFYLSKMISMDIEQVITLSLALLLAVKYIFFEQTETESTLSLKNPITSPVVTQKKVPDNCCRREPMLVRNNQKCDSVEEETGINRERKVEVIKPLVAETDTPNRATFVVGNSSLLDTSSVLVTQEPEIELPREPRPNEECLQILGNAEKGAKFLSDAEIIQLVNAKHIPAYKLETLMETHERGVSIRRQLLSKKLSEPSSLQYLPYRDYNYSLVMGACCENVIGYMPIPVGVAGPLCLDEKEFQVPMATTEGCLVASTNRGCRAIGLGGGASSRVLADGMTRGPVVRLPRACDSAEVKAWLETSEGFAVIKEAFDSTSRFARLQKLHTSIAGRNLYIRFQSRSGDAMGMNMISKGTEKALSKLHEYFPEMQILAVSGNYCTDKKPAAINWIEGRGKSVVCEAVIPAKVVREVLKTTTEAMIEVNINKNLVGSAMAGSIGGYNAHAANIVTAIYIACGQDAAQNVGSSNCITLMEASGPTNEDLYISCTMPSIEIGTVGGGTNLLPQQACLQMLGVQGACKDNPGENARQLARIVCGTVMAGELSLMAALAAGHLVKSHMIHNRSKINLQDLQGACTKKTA

[6] = tested on: MFD-induced hypercholesterolemia; assay: MFD-induced mouse model of hypercholesterolemia; type: in vivo, C57BL/6 mice; details: MFD mice
How it was run: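 Male C57BL/6 mice (20–24 g) were fed medium-fat diet (12% fat, 0.5% sodium cholate, 1.25% cholesterol) with 3 weeks' induction. Survival, body weight and food intake were logged weekly. Sixteen hours post-dose, retro-orbital serum TC, LDL-C and TG were measured on an automated analyser (one-way ANOVA, mean ± SD).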

[7] = previously reported in mice ref 53; cited from earlier work

Structure (SMILES): C[C@H]1C=C2C=C[C@H](C)[C@H](CC[C@@H]3C[C@@H](O)CC(=O)O3)[C@H]2[C@@H](OC(=O)NCCCOCCOCCOCCCNc2cccc3c2C(=O)N(C2CCC(=O)NC2=O)C3=O)C1 (stereo partly drawn) [Compound 16a, (1S,3R,7S,8S,8aR)-8-(2-((2R,4R)-4-Hydroxy-6-oxotetrahydro-2H-pyran-2-yl)ethyl)-3,7-dimethyl-1,2,3,7,8,8a-hexahydronaphthalen-1-yl (3-(2-(2-(3-((2-(2,6-dioxopiperidin-3-yl)-1,3-dioxoisoindolin-4-yl)amino)propoxy)ethoxy)ethoxy)propyl)carbamate]
- IC50 [1]: 1250 nM

Structure (SMILES): C[C@H]1C=C2C=C[C@H](C)[C@H](CC[C@@H]3C[C@@H](O)CC(=O)O3)[C@H]2[C@@H](OC(=O)NCCOCCOCCNc2cccc3c2C(=O)N(C2CCC(=O)NC2=O)C3=O)C1 (stereo partly drawn) [Compound 16b, (1S,3R,7S,8S,8aR)-8-(2-((2R,4R)-4-Hydroxy-6-oxotetrahydro-2H-pyran-2-yl)ethyl)-3,7-dimethyl-1,2,3,7,8,8a-hexahydronaphthalen-1-yl (2-(2-(2-((2-(2,6-dioxopiperidin-3-yl)-1,3-dioxoisoindolin-4-yl)amino)ethoxy)ethoxy)ethyl)carbamate]
- IC50 [1]: 1880 nM
- Chemical stability (decomposition) [2]: over half decomposition

Structure (SMILES): C[C@H]1C=C2C=C[C@H](C)[C@H](CC[C@@H]3C[C@@H](O)CC(=O)O3)[C@H]2[C@@H](OC(=O)NCCCNc2cccc3c2C(=O)N(C2CCC(=O)NC2=O)C3=O)C1 (stereo partly drawn) [Compound 16c, (1S,3R,7S,8S,8aR)-8-(2-((2R,4R)-4-Hydroxy-6-oxotetrahydro-2H-pyran-2-yl)ethyl)-3,7-dimethyl-1,2,3,7,8,8a-hexahydronaphthalen-1-yl (3-((2-(2,6-dioxopiperidin-3-yl)-1,3-dioxoisoindolin-4-yl)amino)propyl)carbamate]
- IC50 [1]: 2490 nM

Structure (SMILES): Cc1ncsc1-c1ccc(CNC(=O)[C@@H]2C[C@@H](O)CN2C(=O)[C@@H](NC(=O)CCCCCCCNC(=O)O[C@H]2C[C@@H](C)C=C3C=C[C@H](C)[C@H](CC[C@@H]4C[C@@H](O)CC(=O)O4)[C@H]32)C(C)(C)C)cc1 [Compound 21a, (1S,3R,7S,8S,8aR)-8-(2-((2R,4R)-4-Hydroxy-6-oxotetrahydro-2H-pyran-2-yl)ethyl)-3,7-dimethyl-1,2,3,7,8,8a-hexahydronaphthalen-1-yl (8-(((S)-1-((2S,4R)-4-hydroxy-2-((4-(4-methylthiazol-5-yl)benzyl)carbamoyl)pyrrolidin-1-yl)-3,3-dimethyl-1-oxobutan-2-yl)amino)-8-oxooctyl)carbamate]
- IC50 [1]: 1560 nM

Structure (SMILES): Cc1ncsc1-c1ccc(CNC(=O)[C@@H]2C[C@@H](O)CN2C(=O)[C@@H](NC(=O)CCCCCCCCCCNC(=O)O[C@H]2C[C@@H](C)C=C3C=C[C@H](C)[C@H](CC[C@@H]4C[C@@H](O)CC(=O)O4)[C@H]32)C(C)(C)C)cc1 [Compound 21b, (1S,3R,7S,8S,8aR)-8-(2-((2R,4R)-4-Hydroxy-6-oxotetrahydro-2H-pyran-2-yl)ethyl)-3,7-dimethyl-1,2,3,7,8,8a-hexahydronaphthalen-1-yl (11-(((S)-1-((2S,4R)-4-hydroxy-2-((4-(4-methylthiazol-5-yl)benzyl)carbamoyl)pyrrolidin-1-yl)-3,3-dimethyl-1-oxobutan-2-yl)amino)-11-oxoundecyl)carbamate]
- Hepatic HMGCR level (HMGCR [3]): robust HMGCR degradation
- half-life at 1 μmol/L ([4]; mouse, liver microsomes): 4.18 min
- CLint scaled at 1 μmol/L ([4]; mouse, liver microsomes, pH 7.4, CLint (mL/min/kg), mouse liver microsomes, mean of duplicate): 416 mL/min/kg
- IC50 [1]: 1320 nM
- Dmax at 1 µM (HMGCR [5]; HepG2, read-out: maximum degradation (Dmax)): 56%
- Serum total cholesterol (TC), LDL-C and triglyceride (TG) ([6]; 20 mg/kg p.o. once daily, 5 weeks): moderate decrease
- Serum TC and cholesteryl esters ([6]; 60 mg/kg p.o. once daily, 5 weeks): significantly reduced to lower levels
- Hepatic TC and TG ([6]; 20 or 60 mg/kg p.o. once daily, 5 weeks): reduced hepatic TC and TG in a dose-dependent manner
- Tolerability (body weight and food intake) ([6]; oral once a day for 5 weeks): well tolerated; also recorded: no apparent change of body weight and food intake
- Steatosis and lipid deposition in liver sections (H&E, oil red O) ([6]; p.o. once daily, 5 weeks): ameliorated MFD-induced steatosis and lipid deposition

Structure (SMILES): CC[C@H](C)C(=O)O[C@H]1C[C@@H](C)C=C2C=C[C@H](C)[C@H](CC[C@@H]3C[C@@H](O)CC(=O)O3)[C@H]21 [Lovastatin, lovastatin, reference compound]
- Hepatic HMGCR level (HMGCR [3]): retained high HMGCR level
- CLint ([4]; mouse liver microsomes, mean of duplicate): 7516 mL/min/kg
- half-life at 1 μmol/L ([4]; mouse, liver microsomes): 0.73 min
- Tmax [7]: 2 h
- Effect on HMGCR expression (HMGCR [5]; HepG2 cells, range of concentrations (0.1, 1, 3, 10 μmol/L), 16 h): remarkably upregulated HMGCR in a dose-dependent manner

Structure (SMILES): CC[C@H](C)C(=O)O[C@H]1C[C@@H](C)C=C2C=C[C@H](C)[C@H](CC[C@@H](O)C[C@@H](O)CC(=O)O)[C@H]21 [lovastatin acid]
- Tmax [7]: 1.5 h
